We go through eight compounds from ChEMBL document CHEMBL1157832, “Cytotoxic effects of tanshinones from Salvia miltiorrhiza on doxorubicin-resistant human liver cancer cells” (J Nat Prod, 2010).

For data set [1], the system named is HepG2. The data set is described as follows: Inhibition of […] doxorubicin efflux in doxorubicin resistant human HepG2 cells uM by flow cytometry. Format: cell-based.
Data set [2] concerns HepG2. The data set is described as follows: Induction of apoptosis in human HepG2 cells expressing wild type p53 gene assessed as caspase 3 activation. Format: functional, cell-based. An outline of the steps:
(§1)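 Cells were treated for 24 h, with etoposide as positive control. Cells (1 × 10^7) were lysed for 2 h at 4 °C and spun at 16000g for 10 min. The supernatant was mixed with assay buffer and the colorimetric substrate […], and pNA release was read at 405 nm. Soluble protein was determined by BCA.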

Data set [3] relates to Hep 3B2. The data set is described as follows: Induction of apoptosis in human Hep3B cells deficient in p53 gene assessed as caspase 3 activation. It is filed as functional, cell-based. Put shortly:
as §1

Data set [4] has as its target T1, P-gp (ABCB1) (Homo sapiens, UniProt P08183). In words: Inhibition of P-gp in doxorubicin-resistant human HepG2 cells assessed as potentiation of doxorubicin cytostatic effect at 25 uM by MTT assay. Format: cell-based. Particulars: probe doxorubicin. An outline of the steps:
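R-HepG2 cells (doxorubicin-selected HepG2 subclone kept in RPMI 1640 with 1.2 µM doxorubicin) co-treated with compound and doxorubicin; growth read by MTT (0.5 mg/mL, 3 h, 570 nm). Interaction scored by Chou–Talalay combination index at EC20/EC50 levels, Loewe additivity and Bliss independence.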
For orientation: Tetrazolium assays rely on reduction of a dye to a coloured formazan, in cell work by metabolically active cells.

Data set [5] in a line: Cytotoxicity against human THLE3 cells by MTT assay. Format: cell-based. Put shortly:
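THLE-3 immortalized liver cells cultured in BEGM kit medium, 37 °C, 5% CO2; 9 × 10^3 cells/well. After compound incubation, MTT (0.5 mg/mL) added for 3 h at 37 °C; formazan dissolved in DMSO and read at 570 nm. Untreated cells as vehicle control; DMSO final 0.25% (v/v). EC50 of growth inhibition, n = 3.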

Data set [6] relates to HepG2. In words: Induction of apoptosis in human HepG2 cells expressing wild type p53 gene assessed as PARP cleavage by Western blot. It is filed as functional, cell-based. An outline of the steps:
(§2)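 Cells treated 24 h, then lysed in Tris 50 mM/NaCl 100 mM/EDTA 5 mM/pyrophosphate 67 mM/1% Triton X-100, pH 7.5, with protease inhibitors. 20 µg soluble protein on 8% SDS-PAGE, nitrocellulose transfer, anti-PARP 1:1000 overnight at 4 °C, HRP anti-rabbit 1:2000 1 h, ECL. β-actin reprobe as loading reference; band densitometry; n = 3.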
In general terms: Immunoblotting shows a protein as a band on a membrane.

In data set [7] the test system is Hep 3B2. The data set is described as follows: Induction of apoptosis in human Hep3B cells deficient in p53 gene assessed as PARP cleavage by Western blot. Format: functional, cell-based. An outline of the steps:
as §2

The test system of data set [8] is PLC-PRF-5. The data set is described as follows: Induction of apoptosis in human PLC/PRF/5 cells expressing mutant p53 gene (codon 249) assessed as caspase 3 activation. Format: functional, cell-based. Put shortly:
(§3)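 After 24 h treatment, 1 × 10^7 cells lysed 2 h at 4 °C and spun at 16000g for 10 min. Supernatant incubated with caspase-3 substrate […], pNA release read at 405 nm, and protein measured by BCA. Activity expressed as fold of control; etoposide as positive control.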

Data set [9] relates to HepG2. In words: Effect on MRP1 protein expression in human HepG2 cells expressing wild type p53 gene at 25 uM after 24 hrs by Western blot. Format: functional, cell-based. An outline of the steps: (§4)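 HepG2 cells (MEM, 10% FBS) exposed to 25 µM for 24 h; lysates run on SDS-PAGE, transferred to nitrocellulose and probed with anti-MRP1 or anti-MRP2 antibodies, ECL detection. DMSO final 0.25% (v/v).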

Data set [10] relates to HepG2. In words: Effect on MRP2 protein expression in human HepG2 cells expressing wild type p53 gene at 25 uM after 24 hrs by Western blot. It is filed as functional, cell-based. Put shortly: as §4
For data set [11], the system named is HepG2. In words: Cytotoxicity against human HepG2 cells expressing wild type p53 gene by MTT assay. Format: functional, cell-based. An outline of the steps: (§5)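 Proliferation was measured by MTT. Cells were seeded at 9 × 10^3 per well and exposed to drug for an unstated period. MTT (0.5 mg/mL) was then added for 3 h at 37 °C, formazan was dissolved in DMSO, and absorbance was read at 570 nm against untreated vehicle controls (final DMSO 0.25% v/v). HepG2 was grown in MEM. Hep3B and PLC/PRF/5 were grown in DMEM with nonessential amino acids and 10% FBS. The doxorubicin-resistant HepG2 subclone was grown in RPMI 1640 with 10% FBS plus 1.2 µM doxorubicin to maintain Pgp.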

Data set [12] can be described thus: Cytotoxicity against human Hep3B cells deficient in p53 gene by MTT assay. It is filed as functional, cell-based, Hep 3B2. An outline of the steps: as §5
A short description of data set [13]: Cytotoxicity against human PLC/PRF/5 cells expressing mutant p53 gene (codon 249) by MTT assay. It is filed as functional, cell-based. Put shortly:
as §5

Data set [14] deals with HepG2. In words: Cytotoxicity against doxorubicin resistant human HepG2 cells expressing wild type p53 gene by MTT assay. Format: functional, cell-based. Put shortly: as §5
The subject of data set [15] is PLC-PRF-5. In words: Induction of apoptosis in human PLC/PRF/5 cells expressing mutant p53 gene (codon 249) assessed as PARP cleavage by Western blot. Format: functional, cell-based. Put shortly: as §2
In data set [16] the test system is HepG2. In words: Induction of apoptosis in human HepG2 cells expressing wild type p53 gene assessed as caspase 3 activation at 6.25 uM relative to control. It is filed as functional. An outline of the steps: as §3
In data set [17] the test system is PLC-PRF-5. In words: Induction of apoptosis in human PLC/PRF/5 cells expressing mutant p53 gene (codon 249) assessed as caspase 3 activation at 6.25 uM relative to control. Format: functional. An outline of the steps:
as §3

Data set [18] concerns the target T2, Multidrug resistance-associated protein 1 (Homo sapiens, UniProt P33527). The data set is described as follows: Inhibition of MRP1-mediated doxorubicin efflux in doxorubicin resistant human HepG2 cells at 10 to 100 uM by flow cytometry. Format: cell-based. For orientation: A flow cytometer gives signals particle by particle.
Data set [19] deals with T2, Multidrug resistance-associated protein 1. In words: Inhibition of MRP1-mediated doxorubicin efflux in doxorubicin resistant human HepG2 cells at 100 uM by flow cytometry. The conditions noted are these: hepg2, 100 µM. It is filed as cell-based.
Data set [20] has as its target T1, P-gp (ABCB1). In words: Inhibition of P-gp in doxorubicin-resistant human HepG2 cells assessed as potentiation of doxorubicin cytostatic effect at 6.25 uM by MTT assay. It is filed as cell-based. The conditions noted are these: probe doxorubicin.

A word on the inhibition: it is the percentage by which the read-out fell short of the control. A word on the EC50: it is the concentration needed to bring the measured effect to its halfway point. A high value points to a need for much substance.

Activity calls are given as the source filed them. No cut-off for these calls is given here. Where only a bound is given, the exact number is not on record here.

T1 sequence (P08183 whole entry): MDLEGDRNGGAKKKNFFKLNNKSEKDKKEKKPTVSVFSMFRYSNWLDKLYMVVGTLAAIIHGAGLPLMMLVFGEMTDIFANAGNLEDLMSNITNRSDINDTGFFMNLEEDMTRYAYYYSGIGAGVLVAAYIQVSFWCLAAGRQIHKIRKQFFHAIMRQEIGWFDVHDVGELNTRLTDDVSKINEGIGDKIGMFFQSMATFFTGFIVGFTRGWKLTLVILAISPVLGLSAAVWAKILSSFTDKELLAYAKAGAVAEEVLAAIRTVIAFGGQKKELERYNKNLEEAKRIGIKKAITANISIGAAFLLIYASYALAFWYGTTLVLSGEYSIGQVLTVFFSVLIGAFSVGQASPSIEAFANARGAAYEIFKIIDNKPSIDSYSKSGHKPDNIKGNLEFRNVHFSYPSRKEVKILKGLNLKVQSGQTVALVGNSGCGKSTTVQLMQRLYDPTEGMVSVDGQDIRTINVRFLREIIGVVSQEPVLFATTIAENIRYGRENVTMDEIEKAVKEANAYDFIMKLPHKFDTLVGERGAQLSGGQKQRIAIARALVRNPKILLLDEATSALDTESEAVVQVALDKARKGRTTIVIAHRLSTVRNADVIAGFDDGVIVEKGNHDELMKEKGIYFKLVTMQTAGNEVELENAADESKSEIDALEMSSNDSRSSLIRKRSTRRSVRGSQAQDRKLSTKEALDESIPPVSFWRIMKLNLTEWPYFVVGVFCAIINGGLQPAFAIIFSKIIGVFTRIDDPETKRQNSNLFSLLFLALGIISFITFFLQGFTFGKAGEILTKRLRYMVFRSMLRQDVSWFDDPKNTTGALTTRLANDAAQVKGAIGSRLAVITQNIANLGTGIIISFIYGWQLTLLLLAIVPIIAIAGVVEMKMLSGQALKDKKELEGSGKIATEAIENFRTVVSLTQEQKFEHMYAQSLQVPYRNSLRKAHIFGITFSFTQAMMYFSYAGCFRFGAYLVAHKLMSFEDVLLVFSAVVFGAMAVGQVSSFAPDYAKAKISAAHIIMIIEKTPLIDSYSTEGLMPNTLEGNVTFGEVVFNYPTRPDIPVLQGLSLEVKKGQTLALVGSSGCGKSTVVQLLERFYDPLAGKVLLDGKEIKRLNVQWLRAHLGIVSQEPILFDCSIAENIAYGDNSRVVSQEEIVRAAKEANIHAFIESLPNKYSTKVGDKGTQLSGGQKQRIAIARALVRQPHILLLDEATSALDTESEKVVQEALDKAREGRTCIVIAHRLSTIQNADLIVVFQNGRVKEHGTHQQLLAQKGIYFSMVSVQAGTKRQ
T2 sequence (P33527 whole entry): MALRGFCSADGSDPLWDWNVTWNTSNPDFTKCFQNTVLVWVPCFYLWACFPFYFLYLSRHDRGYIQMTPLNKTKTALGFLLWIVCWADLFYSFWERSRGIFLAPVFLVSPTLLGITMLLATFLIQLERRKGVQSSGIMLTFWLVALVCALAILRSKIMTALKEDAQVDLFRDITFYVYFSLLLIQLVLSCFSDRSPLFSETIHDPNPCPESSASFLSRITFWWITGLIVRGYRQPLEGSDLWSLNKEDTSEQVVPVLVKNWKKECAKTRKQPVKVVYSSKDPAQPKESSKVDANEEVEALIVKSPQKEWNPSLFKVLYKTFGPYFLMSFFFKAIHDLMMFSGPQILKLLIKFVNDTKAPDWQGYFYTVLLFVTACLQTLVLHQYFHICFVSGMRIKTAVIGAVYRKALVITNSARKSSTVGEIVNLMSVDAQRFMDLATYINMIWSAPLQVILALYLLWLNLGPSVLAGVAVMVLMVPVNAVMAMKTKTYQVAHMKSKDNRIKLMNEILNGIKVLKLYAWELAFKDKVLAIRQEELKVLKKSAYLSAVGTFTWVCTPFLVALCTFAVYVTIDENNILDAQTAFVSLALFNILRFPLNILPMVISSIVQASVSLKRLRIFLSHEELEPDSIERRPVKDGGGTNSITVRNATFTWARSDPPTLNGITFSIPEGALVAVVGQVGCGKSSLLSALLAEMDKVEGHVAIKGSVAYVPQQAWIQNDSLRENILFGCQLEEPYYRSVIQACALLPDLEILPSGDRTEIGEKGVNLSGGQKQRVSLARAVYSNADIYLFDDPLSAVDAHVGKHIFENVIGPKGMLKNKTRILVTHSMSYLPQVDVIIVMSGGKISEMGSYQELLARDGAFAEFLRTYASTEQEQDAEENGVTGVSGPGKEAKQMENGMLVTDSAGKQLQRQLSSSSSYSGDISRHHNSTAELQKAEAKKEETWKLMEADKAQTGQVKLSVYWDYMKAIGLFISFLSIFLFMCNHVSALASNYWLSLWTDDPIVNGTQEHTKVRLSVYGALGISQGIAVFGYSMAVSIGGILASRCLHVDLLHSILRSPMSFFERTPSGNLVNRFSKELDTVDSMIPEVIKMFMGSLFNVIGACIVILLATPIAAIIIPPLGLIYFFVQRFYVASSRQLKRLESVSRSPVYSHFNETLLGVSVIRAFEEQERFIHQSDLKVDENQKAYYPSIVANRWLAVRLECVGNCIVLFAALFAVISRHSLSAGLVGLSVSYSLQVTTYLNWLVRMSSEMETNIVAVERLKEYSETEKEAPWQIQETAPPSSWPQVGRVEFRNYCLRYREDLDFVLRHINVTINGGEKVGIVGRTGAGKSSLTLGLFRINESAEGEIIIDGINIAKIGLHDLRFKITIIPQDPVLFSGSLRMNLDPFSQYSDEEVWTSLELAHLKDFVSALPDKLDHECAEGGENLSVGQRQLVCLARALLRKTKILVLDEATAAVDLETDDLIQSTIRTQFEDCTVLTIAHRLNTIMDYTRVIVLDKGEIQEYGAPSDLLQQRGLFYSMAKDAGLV

Take `C=C(CC)C(=O)c1ccc(OCC(=O)O)c(Cl)c1Cl`: the inhibition result in data set [1] was “Active”.
Turning to `COc1cc([C@@H]2c3cc4c(cc3[C@@H](O[C@@H]3O[C@@H]5CO[C@@H](C)O[C@H]5[C@H](O)[C@H]3O)[C@H]3COC(=O)[C@H]23)OCO4)cc(OC)c1O`, the outcome in data set [2] was Active. Besides, the outcome in data set [3] was inactive.
As to `C[C@H]1COC2=C1C(=O)C(=O)c1c2ccc2c1CCCC2(C)C` [CRYPTOTANSHINONE], in data set [4], the inhibition at 25 µM is 50%. This compound gave an EC50 in data set [5] of 22.9 µM. Besides, the Activity result in data set [6] and in [8] was “Dose-dependent effect” throughout. In addition, the result in data set [7], in [3], in [9] and in data set [10] was inactive. Besides, the result in data set [2] was Active.
Regarding `Cc1cccc2c3c(ccc12)C1=C(C(=O)C3=O)[C@@H](C)CO1` [DIHYDROTANSHINONE I], the EC50 in data set [11] is 2.5 µM; in data set [12], 5.5 µM; in [13], above 10 µM; in data set [14], 4.7 µM; in data set [5], 6.5 µM. Further, in [6], the Activity entry is “Dose-dependent effect”. Further, the outcome in data set [7], in data set [3], in data set [9] and in [10] was inactive. Moreover, the outcome in data set [15] and in data set [2] was Active. In addition, the entries for the “fold change (FC)” value in data set [16] and in data set [17] were 2 and 2.5, respectively.
Consider `COc1cccc2c1C(=O)c1c(O)c3c(c(O)c1C2=O)C[C@@](O)(C(=O)CO)C[C@@H]3O[C@H]1C[C@H](N)[C@H](O)[C@H](C)O1` [DOXORUBICIN], for which the EC50 in data set [11] was 6.1 µM; in data set [12] it was 5.6 µM; in [13], above 10 µM; in data set [14], above 10 µM.
For `COc1ccc2c(c1)c(CC(=O)O)c(C)n2C(=O)c1ccc(Cl)cc1` [INDOMETHACIN], the “inhibition (INH)” value in [18] was “Not Active”; in [19], “Active”.
Take `Cc1coc2c1C(=O)C(=O)c1c-2ccc2c1CCCC2(C)C` [TANSHINONE IIA]: it took 57.5 µM to reach a half-maximal effect in data set [5] (EC50). The Activity result in data set [6] was “Dose-dependent effect”. The result in data set [7], in data set [3], in [9] and in data set [10] was inactive. For the same compound, in data set [2], the outcome was Active.
For the compound `Cc1coc2c1C(=O)C(=O)c1c-2ccc2c(C)cccc12` [TANSHINONE I], the EC50 in [11] is 6.3 µM; in [12] it was above 10 µM; in [13] it was above 10 µM; in data set [14], above 10 µM; in [5] it was 74.1 µM. For the same compound, in data set [6], the Activity entry is “Dose-dependent effect”. Further, the outcome in data set [7], in data set [3], in data set [9] and in data set [10] was inactive. The result in [15] and in [2] was Active. For the same compound, the inhibition at 6.25 µM in data set [20] is 50%.
